OX1R antag-1 = antagonists of human orexin 1 receptor (OX1R). 1.8% of 330,000 active. AID 485270, 2010. Orexin/Hypocretin receptor type 1 (Homo sapiens), O43613. OX1R-expressing cells, FRET antagonist read-out. inhibition, % at 6.6 µM; in the data active means inhibition mostly above about 38%, no sharp cut-off; inactive means mostly below about 40%;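 further: 0% = agonist challenge alone and 100% = reference antagonist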
TAAR1 antagonist = human TAAR1 antagonists, primary screen, Fluo-8 calcium fluorescence, CHO RD-HGA16 cells; inhibition, % at 3 µM; Trace amine-associated receptor 1 (Homo sapiens), Q96RJ0; 1.5% of 360,000 active; antagonist;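 active means inhibition above a per-plate cutoff, the mean inhibition of test compounds on that plate plus 3 SD, cut at about 49% in these data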;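 further: 0% = DMSO plus EC80 beta-PEA response and 100% = DMSO alone without agonist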
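Material: CHO RD-HGA16 cells bearing hTAAR1; compound dosing: one-point dosing, 3 µM nominal final; schedule: dye loading 75 min at 37 °C, then 30 min room temperature; measured by: calcium fluorescence with Fluo-8; control set: vehicle and agonist controls; replication: n of 1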
OX1R antag-2 = OX1R (HCRTR1) antagonists, primary screen, fluorescence, CHO/OX1R cells, Fluo-8 calcium, orexin A. Fluo-8 calcium fluorescence. inhibition, % at 5 µM. 0.43% of 330,000 active;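 active means inhibition above its plate's threshold, mean inhibition of all tested compounds on the plate plus 3 SD, cut at about 37% in these data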;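 further: 0% = orexin A challenge wells and 100% = SB-334867-A antagonist wells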
CHO parental Ca = ATP-evoked calcium signal inhibitors, parental CHO, primary screen, counter-screen for OX1R antagonist project, cell-based, fluorescence, Fluo-8 calcium dye; inhibition, % at 5.6 µM; AID 463079, 2010; parental CHO-K1, ATP-induced calcium, Fluo-8 fluorescence; 0.63% of 330,000 active;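 active means inhibition above that plate's mean sample inhibition plus 3 SD, cut at about 26% in these data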;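 further: 0% = ATP-challenged DMSO wells and 100% = DMSO wells without ATP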
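Material: Parental CHO cells | Reagent: ATP | Compound dosing: Single nominal dose of 5.6 µM per compound | Detection: Intracellular calcium via Fluo-8 no-wash fluorescent dye | Read-out: % inhibition of ATP-induced calcium mobilization | Benchmarks: Low control ATP plus DMSO, high control DMSO only | Replicates: Singlicate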
TAAR1 ag = human TAAR1 agonists, primary screen, Fluo-8 calcium fluorescence, CHO RD-HGA16 cells; vehicle wells 0%, saturating PEA agonist 100%; Trace amine-associated receptor 1 (Homo sapiens), Q96RJ0; AID 624467, 2012; 0.99% of 360,000 active; activation, % at 3 µM;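 active means activation above the mean activation of all test compounds in the run plus 3 SD, cut at about 38% in these data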
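Assay system – CHO-derived RD-HGA16 cells with stable Gα16 and human TAAR1 · Compound dosing – one-point dosing at 3 µM (nominal) · Incubation – 17-24 h seeding, 75 min 37 °C dye, 30 min RT · Measured by – kinetic Fluo-8 calcium fluorescence · Control set – DMSO vehicle as 0%, PEA at EC100 as 100% · Repeats – single well for each compound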
GPR7 antagonist = GPR7 receptor antagonists, primary screen, cell-based, fluorescence, single concentration; GPR7-expressing cells, fluorescence antagonist assay; inhibition, % at 4.4 µM; 1.1% of 290,000 active; in the data active means inhibition above about 16%, passing the limit was not always enough;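 further: cells stimulated with the agonist NPW; 0% = agonist with vehicle and 100% = vehicle without agonist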
Target sequence (P48145 whole entry, looked up): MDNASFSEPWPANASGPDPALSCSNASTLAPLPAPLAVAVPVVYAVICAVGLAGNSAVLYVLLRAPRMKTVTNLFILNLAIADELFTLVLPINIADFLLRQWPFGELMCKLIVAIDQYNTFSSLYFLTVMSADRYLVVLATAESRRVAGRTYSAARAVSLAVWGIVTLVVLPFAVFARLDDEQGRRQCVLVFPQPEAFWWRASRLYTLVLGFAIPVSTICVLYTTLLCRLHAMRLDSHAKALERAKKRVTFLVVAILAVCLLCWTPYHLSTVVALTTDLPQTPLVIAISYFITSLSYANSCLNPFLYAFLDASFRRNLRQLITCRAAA
OX1R Fluo8 conf = OX1R (HCRTR1) antagonists, confirmation, fluorescence, CHO/OX1R cells, Fluo-8 calcium, orexin A | inhibition, % at 5 µM | shares compounds with OX1R antag-2 | 38% of 1,100 active | AID 492963, 2010 | orexin A calcium Fluo-8 fluorescence; in the data active means inhibition above about 29%;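 further: 0% = agonist challenge alone and 100% = reference antagonist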
CHO Ca counter = ATP-evoked calcium inhibition in parental CHO, counter-screen for OX1R antagonist project, cell-based, fluorescence, CHO-K1, triplicate; shares compounds with OX1R antag-2; ATP-induced calcium, Fluo-8 fluorescence; inhibition, % at 5.6 µM; 9.3% of 1,100 active;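 active means inhibition above a per-plate limit, the mean inhibition of that plate's test compounds plus 3 SD, cut at about 25% in these data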;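 further: 0% = ATP challenge with DMSO and 100% = DMSO without ATP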
OX1R HTRF confirm = OX1R (HCRTR1) antagonists, confirmation, cell-based, HTRF; OX1R-expressing cells, HTRF antagonist assay; 49% of 1,800 active; shares compounds with OX1R antag-1; inhibition, % at 6.6 µM; in the data active means inhibition above about 55%;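 further: CHO cells expressing OX1R stimulated with orexin A at about EC80; 0% = agonist challenge alone and 100% = reference antagonist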
CHO-K1 HTRF cnt = signal inhibition in parental CHO-K1 cells, counter-screen for OX1R antagonist project, cell-based, HTRF. shares compounds with OX1R antag-1. HTRF counterscreen. inhibition, % at 6.6 µM. 48% of 1,800 active. AID 493232, 2011; in the data active means inhibition above about 17%;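 further: 0% = agonist challenge with vehicle and 100% = vehicle alone without agonist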
Active calls of the source: *. Sampled rows, rich in hits. Any-hit rate of the full collection: about 4.5%.

C=CCNc1sc(C(=O)c2ccccc2)c(N)c1-c1nc2ccccc2s1 was read as OX1R antag-1 92.9*, OX1R antag-2 -8.4, CHO parental Ca -18.0, GPR7 antagonist 1.2, OX1R HTRF confirm 34.8 and CHO-K1 HTRF cnt 6.8.
For O=C(COc1ccc2ccc(=O)oc2c1)Nc1cccc(S(=O)(=O)N2CCCCC2)c1 the results were OX1R antag-1 21.1, TAAR1 antagonist 32.5, OX1R antag-2 34.4, CHO parental Ca 0.7, TAAR1 ag 18.9, OX1R Fluo8 conf 20.8 and CHO Ca counter 21.2.
CNc1nc(Nc2ccc(C)c(Cl)c2)c2cnn(C)c2n1 was read as OX1R antag-1 84.2*, TAAR1 antagonist 29.2, OX1R antag-2 33.0, CHO parental Ca -16.3, TAAR1 ag 13.2, GPR7 antagonist -2.4, OX1R Fluo8 conf 8.9, CHO Ca counter -7.1, OX1R HTRF confirm 84.1* and CHO-K1 HTRF cnt 12.2.
Cc1cc2c(cc3c(=O)n(CC(=O)NCCCN4CC(C)CC(C)C4)ncn32)s1 (stereo unspecified) was read as OX1R antag-1 16.3, TAAR1 antagonist -10.2, OX1R antag-2 -11.6, CHO parental Ca -18.6, TAAR1 ag 1.5 and GPR7 antagonist -5.2.
`N#CC1=C(N)Oc2cc(N)ccc2C1c1cccnc1` (stereo unspecified) gave OX1R antag-1 19.3, TAAR1 antagonist -15.1, OX1R antag-2 -3.9, CHO parental Ca 3.5, TAAR1 ag 3.9 and GPR7 antagonist -10.8.
For COc1ccc(NC(C)C(=O)N/N=C/c2ccc([N+](=O)[O-])s2)cc1 (stereo unspecified) the results were OX1R antag-1 80.9, TAAR1 antagonist 9.1, OX1R antag-2 -6.3, CHO parental Ca -21.9, TAAR1 ag 3.1 and GPR7 antagonist 14.7.
For Cc1nn(C)c(C(=O)Nc2ccc(Cl)c([N+](=O)[O-])c2)c1Cl the results were OX1R antag-1 5.4, TAAR1 antagonist 6.2, OX1R antag-2 36.2, CHO parental Ca 2.6, TAAR1 ag 3.5, GPR7 antagonist -4.9, OX1R Fluo8 conf 2.1 and CHO Ca counter 0.2.
NC(=S)N/N=C/c1ccccc1OCc1cccc(Cl)c1 was read as OX1R antag-1 80.6*, OX1R antag-2 54.3*, CHO parental Ca -4.5, GPR7 antagonist -10.7, OX1R Fluo8 conf 35.4*, CHO Ca counter 2.1, OX1R HTRF confirm 80.9* and CHO-K1 HTRF cnt 14.2.
`O=S1(=O)CC2NC(=S)N(c3cccc(Br)c3)C2C1` (stereo unspecified) gave OX1R antag-1 -0.4, TAAR1 antagonist -10.8, OX1R antag-2 -5.8, CHO parental Ca -3.5, TAAR1 ag 2.3 and GPR7 antagonist -1.2.
Screening O=C(CSc1ccc(-c2ccccc2)nn1)c1ccccc1 returned OX1R antag-1 81.6*, TAAR1 antagonist 6.6, OX1R antag-2 -4.5, CHO parental Ca -20.6, TAAR1 ag 1.9, GPR7 antagonist -11.1, OX1R HTRF confirm 40.8 and CHO-K1 HTRF cnt 9.9.

Screening results as filed in PubChem BioAssay.
